Compound activity (PubChem BioAssay)
Sampled rows, rich in hits. Any-hit rate of the full collection: about 1.4%.
PDI turbidity – PDI (human) enzyme inhibition; inhibition, % at 10 µM; actives 0.052% (n = 350,000); PDI insulin aggregation turbidity, A650, 90 min; AID 588391;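 active means mean inhibition across replicates of 30% or more, whatever share of single replicates reach that level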
Env fusion inh – HIV envelope-mediated fusion inhibition; inhibition, % at 12.3 µM; HeLa-JRFL Env/CEM21 cell fusion, luciferase; AID 651610; actives 1.1% (n = 360,000);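 active means mean replicate inhibition score of at least 50 and every replicate individually at or above 50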
ERp5 inh – ERp5 (human) disulfide isomerase inhibition; ERp5 insulin aggregation, absorbance 650 nm, 90 min; inhibition, % at 9.99 µM; actives 0.05% (n = 350,000); Q15084; AID 651711;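 active means mean replicate inhibition above about 25%, with every replicate also reaching it, limit read from the data, passing the limit was not always enough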
Target sequence (Q15084 whole entry, looked up): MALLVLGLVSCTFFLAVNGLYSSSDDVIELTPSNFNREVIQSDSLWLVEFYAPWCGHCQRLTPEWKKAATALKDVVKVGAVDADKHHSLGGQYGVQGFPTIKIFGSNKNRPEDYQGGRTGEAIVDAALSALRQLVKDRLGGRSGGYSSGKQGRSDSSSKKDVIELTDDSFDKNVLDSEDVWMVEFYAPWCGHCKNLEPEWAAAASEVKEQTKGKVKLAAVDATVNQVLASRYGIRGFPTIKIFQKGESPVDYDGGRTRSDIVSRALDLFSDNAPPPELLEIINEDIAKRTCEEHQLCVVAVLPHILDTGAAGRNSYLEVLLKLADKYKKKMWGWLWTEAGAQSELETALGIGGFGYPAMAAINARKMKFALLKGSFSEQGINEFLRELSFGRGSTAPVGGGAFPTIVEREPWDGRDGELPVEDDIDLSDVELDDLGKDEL
GSIS activator – GLuc luminescence reporter in INS-1E cells, primary screen for activators of glucose-dependent secretion of insulin. INS-1E GLuc reporter insulin secretion, 2-3 h. AID 743287. actives 0.61% (n = 370,000). activation, % at 16.6 µM;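 active means lowest replicate activation of at least 40%, so every replicate reaches that level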
FN deposition inh – fibronectin deposition inhibition; AH1F fibroblasts, Alexa488-fibronectin deposition fluorescence, overnight; inhibition, % at 12.6 µM; actives 0.086% (n = 350,000);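 active means mean inhibition across replicates of 30% or more, regardless of how many single replicates reach that level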
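test system = AH1F fibroblasts assembling fluorescent fibronectin matrix | quantity = 10000 AH1F cells per well | buffer or medium = DMEM plus 2% serum, read in PBS | doses = single dose, pinned | incubation = 1 h cell attachment, overnight exposure to compound and label | detection = fluorescence at 485 nm excitation, 525 nm emission | read-out basis = inhibition from reduced deposited-fibronectin fluorescence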
Each line names hits and unclear results; the compound was inactive in the other large screens; [ ] = another dose, or the depositor's remark.

CNC(=O)CCc1nc(-c2ccc(C(C)(C)C)cc2)no1	none (no result: Env fusion inh, ERp5 inh, FN deposition inh)
C[C@H](CO)N1C[C@H](C)[C@@H](CN(C)Cc2ccc(Cl)c(Cl)c2)Oc2c(NC(=O)Nc3cccc4ccccc34)cccc2C1=O	none (no result: PDI turbidity, Env fusion inh, FN deposition inh)
COC(=O)C1=C(C)N(Cc2ccccc2C(F)(F)F)C(=NCc2ccc(OC)cc2)NC1c1ccc(Cl)cc1 (stereo not given)	GSIS activator 87.3 (no result: PDI turbidity)
Cc1ccc(NC(=O)CN(C)C(=O)Cn2ncc(Cl)c(Cl)c2=O)cc1	FN deposition inh 36.3
O=C(Cc1ccccc1)N1CC[C@@H]2[C@H]1c1cc(C#Cc3ccccc3)ccc1N[C@@H]2CO	none (no result: PDI turbidity, Env fusion inh)
C[C@@]12C(=O)N(Cc3ccccc3)CC(=O)N1[C@H]1c3cc(Cl)ccc3OC[C@@H]1[C@@H]2c1ccccc1	Env fusion inh 61.1
COc1ccc(OC)c(N(CC(=O)NCCSC2CCCCC2)S(=O)(=O)c2ccccc2)c1	Env fusion inh 58.5 (no result: FN deposition inh)
O=C(C[C@@H]1CC[C@H](NC(=O)Nc2ccc(C(F)(F)F)cc2)[C@@H](CO)O1)NCc1cc(F)cc(F)c1	none (no result: PDI turbidity, FN deposition inh)
C[C@H](CO)N1C[C@H](C)[C@@H](CN(C)S(=O)(=O)c2ccc(C#N)cc2)OCc2ccccc2-c2c(n(C)c3ccccc23)C1=O	none (no result: PDI turbidity, Env fusion inh)
O=C(Nc1ccccc1N1CCCCC1)c1cccc([N+](=O)[O-])c1	none
Cc1cccc(C)c1OCC(O)Cn1c2ccccc2c2ccccc21 (stereo not given)	Env fusion inh 57.1 (no result: ERp5 inh, GSIS activator)
COc1ccc(-c2cc(C(F)(F)F)n3nc(C(=O)O)cc3n2)cc1OC	GSIS activator 48.1 (no result: Env fusion inh, ERp5 inh, FN deposition inh)
CCOC(=O)C(CC)(CC)C(=O)/C=C/c1ccc(Br)cc1	GSIS activator 65 (no result: Env fusion inh, ERp5 inh, FN deposition inh)
Cc1ccc(OCC(=O)NNC(=O)CCC(=O)Nc2ccc(C)cc2C)cc1	GSIS activator 57.3 (no result: ERp5 inh)
COc1ccc(C2=Nn3c(nnc3-c3ccncc3)SC2)cc1OC	GSIS activator 84.5 (no result: ERp5 inh)
COc1ccc(CNc2nn3c(-c4cccc(C(=O)N(C)C)c4)cnc3s2)cc1	none
C[C@@H]1CCCCO[C@@H](CN(C)C(=O)NC2CCCCC2)[C@H](C)CN([C@@H](C)CO)C(=O)c2cc(NC(=O)CCC(F)(F)F)ccc2O1	none (no result: PDI turbidity, FN deposition inh)
C[C@@H]1CN([C@H](C)CO)C(=O)c2cccc(NS(=O)(=O)c3cccs3)c2O[C@@H]1CN(C)S(C)(=O)=O	none (no result: PDI turbidity, FN deposition inh)
C[C@H](CO)N1C[C@H](C)[C@@H](CN(C)C(=O)C2CC2)Oc2cc(-c3cccc(F)c3)ccc2S1(=O)=O	none (no result: PDI turbidity)
O=C(c1cnccn1)N1CC(=O)N2[C@H](C1)[C@H](c1ccc(C#CCC3CCCC3)cc1)[C@@H]2CO	none (no result: PDI turbidity, Env fusion inh, FN deposition inh)
O=C1C=C(c2ccc(F)cc2OCc2ccccc2)C[C@@H](c2ccc(Cl)cc2)C1	Env fusion inh 76
COc1cccc(S(=O)(=O)Nc2ccc3c(c2)C(=O)N(C)[C@@H]2CC[C@H](CC(=O)O)O[C@@H]2CO3)c1	none (no result: PDI turbidity, ERp5 inh)
COc1ccccc1CCn1cnc(-c2ccccc2)c1CC(C)C	none (no result: PDI turbidity, GSIS activator)
CC(C)C(=O)N1CCN(c2ccc(NC(=O)c3ccc([N+](=O)[O-])o3)cc2Cl)CC1	FN deposition inh 37
CC1CN(C(=O)c2cc(S(=O)(=O)N3CCCC3)ccc2Cl)CC(C)O1 (stereo not given)	none (no result: FN deposition inh)
CCOC(=O)N1CCN(C(=O)C2CCN(C(=O)c3ccccc3C)CC2)CC1	GSIS activator 106 (no result: Env fusion inh, FN deposition inh)
C=C(CN(C)C)C(=O)c1cc(C)ccc1C	GSIS activator 89.7
CCCCC1(Cc2ccc(OC)c([N+](=O)[O-])c2)C(=O)N(c2ccccc2)N(c2ccccc2)C1=O	Env fusion inh 118 (no result: ERp5 inh, GSIS activator)
COc1cc(CNCCO)cc(Br)c1OCc1ccccc1Cl	none (no result: ERp5 inh, GSIS activator)
COC(=O)c1cc2nc(-c3ccc(OC)c(OC)c3)cc(C(F)(F)F)n2n1	none (no result: Env fusion inh, ERp5 inh, GSIS activator, FN deposition inh)
CCN=C1S/C(=C\c2sccc2C)C(=O)N1CC	GSIS activator 63
COc1ccc(C2C(C#N)=C(C)NC3=C2C(=O)c2ccccc23)cc1 (stereo not given)	none (no result: FN deposition inh)
COc1ccc(/C=C2\N=C(c3ccccc3)N(c3ccc(C(=O)O)cc3)C2=O)cc1OC	GSIS activator 71.0
O=C(CNC(=O)c1cccc(-n2cccc2)c1)Nc1ccccc1Br	Env fusion inh 69.8 (no result: GSIS activator)
CN(C)c1ccc(-c2ccnc3c2CC(C)(C(=O)NCC2CC2)O3)cc1 (stereo not given)	FN deposition inh 35
COC(=O)C1=C(C)N(Cc2ccc(C(F)(F)F)cc2)C(=NCC2CC2)NC1c1ccccc1 (stereo not given)	GSIS activator 60.4 (no result: PDI turbidity)
COc1ccc(C[C@H]2CN3C(=NC[C@@H]3Cc3ccccc3)N2CCNC(=O)CCC2CCCCC2)cc1	GSIS activator 155.0
CN(C)CC#Cc1ccc([C@H]2[C@H](CO)N3CCCCN(C(=O)Nc4ccc(F)cc4)C[C@@H]23)cc1	none (no result: PDI turbidity, Env fusion inh, FN deposition inh)
C[C@@H]1CN([C@@H](C)CO)C(=O)c2cc(NS(=O)(=O)c3ccccc3)ccc2O[C@@H]1CN(C)C(=O)Nc1ccc(F)cc1	none (no result: PDI turbidity, FN deposition inh)
CN(C)c1ccc(/C=N/NC(=O)c2ccccc2Cl)cc1	GSIS activator 52.4
O=C(Cc1ccc(Cl)cc1Cl)Nc1ccncc1	Env fusion inh 73.0 (no result: FN deposition inh)
CC(=O)NC[C@@H]1[C@@H](c2ccc(-c3cccc(F)c3)cc2)[C@@H](CO)N1C(=O)C1CC1	none (no result: PDI turbidity, Env fusion inh)
CN1C(=O)c2cc(NC(=O)C3CCCC3)ccc2OC[C@H]2O[C@H](CC(=O)Nc3ccccc3)CC[C@@H]21	none (no result: PDI turbidity)
COc1ccc(S(=O)(=O)N(C)C[C@H]2Oc3ccc(NC(=O)NC4CCCCC4)cc3C(=O)N([C@@H](C)CO)C[C@@H]2C)cc1	none (no result: PDI turbidity, Env fusion inh)
COc1cc(CN2CC3(CN(C(=O)c4cccnc4)C3)c3c([nH]c4cc(OC)ccc34)[C@@H]2CO)cc(OC)c1	none (no result: PDI turbidity, Env fusion inh, FN deposition inh)
COc1cccc(CN2CCC2(C)C(=O)Nc2cccc(Oc3ccccc3)c2)c1OC (stereo not given)	Env fusion inh 86
C[C@@H]1CN([C@@H](C)CO)C(=O)Cc2cc(NC(=O)C3CCCCC3)ccc2O[C@H]1CN(C)CC1CCCCC1	none (no result: PDI turbidity, FN deposition inh)
CCN(CC)S(=O)(=O)c1cccc(C(=O)Nc2nc3cc4c(cc3s2)OCCO4)c1	Env fusion inh 61.7 (no result: FN deposition inh)
COc1cccc(-c2ccc([C@H]3[C@H](CO)N(C(C)=O)C34CN(C(C)=O)C4)cc2)c1	none (no result: PDI turbidity, Env fusion inh, FN deposition inh)
C[C@H]1CCCCO[C@@H](CN(C)Cc2ccc3c(c2)OCO3)[C@@H](C)CN([C@@H](C)CO)C(=O)c2cc(NC(=O)C3CCCCC3)ccc2O1	none (no result: PDI turbidity, FN deposition inh)
NC(=O)c1sc2nc3c(c(-c4cccs4)c2c1N)CCCCC3	Env fusion inh 126.3 (no result: ERp5 inh, GSIS activator)
O=C(N/N=C/c1ccc([N+](=O)[O-])s1)c1cccc(Br)c1	Env fusion inh 66.1 (no result: ERp5 inh, GSIS activator, FN deposition inh)
COc1ccc(C(=O)/C(C#N)=N/Nc2ccc([N+](=O)[O-])cc2)cc1	none
CCOC(=O)c1cn(-c2ccccc2)nc1-c1ccncc1	GSIS activator 40.2 (no result: FN deposition inh)
CCCCCCCCN1C(=O)[C@H](CC(=O)NCCCC)C[C@@]2(C(=O)OCC)CCCC=C12	Env fusion inh 96.7 (no result: PDI turbidity, GSIS activator)
CCNC(=O)C[C@@H]1C=C[C@H](NC(=O)C2CCOCC2)[C@H](CO)O1	none (no result: PDI turbidity, FN deposition inh)
